This note sets out measurements from ChEMBL document CHEMBL1649230, “Aryl rhodanines specifically inhibit staphylococcal and enterococcal biofilm formation” (Antimicrob Agents Chemother, 2009).

The subject of data set [1] is Staphylococcus epidermidis. Kind of data set: Antimicrobial activity against Staphylococcus epidermidis 1457 on medical grade silicone disk assessed as inhibition of bacterial biofilm after 18 hrs by broth microdilution method. Format: functional. A general note: Broth dilution looks for growth in wells or tubes with falling amounts of substance.
Data set [2] in a line: Cytotoxicity against human HeLa cells after 3 days by MTT assay. Format: cell-based. In short, it runs like this: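 HeLa cells were seeded at 4 × 10^3 per well with or without serial dilutions of compound in DMSO. Plates were incubated 3 days at 37°C in minimal essential medium with 10% calf serum, and viability was read by MTT. CC50 was the concentration that reduced MTT-to-formazan conversion by 50%.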
A general note: Tetrazolium dyes change colour on reduction, which living cells bring about.

Data set [3] concerns Staphylococcus epidermidis. Kind of data set: Antimicrobial activity against Staphylococcus epidermidis 1457 assessed as inhibition of bacterial biofilm after 18 hrs by broth microdilution method. Format: functional. The method, boiled down: (§1)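 Static biofilm in tissue culture-treated polystyrene 96-well plates in 0.5× TSB with 1% glucose. Overnight culture diluted 1:100 gives about 5 × 10^6 cells/well. Compound 2-fold series, final 0.2–100 μM, 2% DMSO. Incubated 18 h at 37°C. Washed, heat-fixed 60°C for 60 min, stained with 0.06% crystal violet, read at OD600. MBIC is the lowest concentration giving ≥80% inhibition versus untreated. Geometric mean of ≥3 independent experiments.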

The subject of data set [4] is Staphylococcus epidermidis. Nature of the data set: Antimicrobial activity against Staphylococcus epidermidis O-47 assessed as inhibition of bacterial biofilm after 18 hrs by broth microdilution method. Format: functional. The method, boiled down: as §1
In data set [5] the test system is Staphylococcus aureus. Nature of the data set: Antimicrobial activity against Staphylococcus aureus ATCC 35556 assessed as inhibition of bacterial biofilm formation after 18 hrs by broth microdilution method in presence of 10 ug/ml fibrinogen. Format: functional. In short, it runs like this:
(§2)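 Polystyrene 96-well wells precoated with 100 μl fibronectin or fibrinogen (0–20 μg protein/ml) for 24 h at 4°C. Wells then washed with sterile water. The standard MBIC biofilm assay followed: 0.5× TSB with 1% glucose, 2% DMSO, 18 h at 37°C, crystal violet read at OD600.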

Data set [6] relates to Staphylococcus epidermidis. Kind of data set: Antimicrobial activity against coagulase-negative Staphylococcus epidermidis isolate WTBF-47 assessed as inhibition of bacterial biofilm after 18 hrs by broth microdilution method. Format: functional. The method, boiled down:
as §1

Data set [7] relates to Staphylococcus aureus. Nature of the data set: Antimicrobial activity against Staphylococcus aureus ATCC 35556 assessed as inhibition of bacterial biofilm formation after 18 hrs by broth microdilution method in presence of 20 ug/ml fibronectin. Format: functional. In short, it runs like this: as §2
A further data set has as its system Pseudomonas aeruginosa. Nature of the data set: Antimicrobial activity against Pseudomonas aeruginosa PAO1 assessed as inhibition of bacterial biofilm after 18 hrs by broth microdilution method. Format: functional. In short, it runs like this:
(§3)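 Polystyrene plates with breathable lids in 1× TSB (0.25% glucose), 37°C for 18 h. Biofilms form at the air-liquid interface. Stained with crystal violet, dye eluted with 30% acetic acid, OD read. Compound 2-fold series, final 0.2–100 μM in 2% DMSO. MBIC taken at ≥80% inhibition versus untreated. Geometric mean of ≥3 experiments.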

The test system of data set [8] is Enterococcus faecalis. Nature of the data set: Antimicrobial activity against vancomycin-resistant Enterococcus faecalis ATCC 51575 assessed as inhibition of bacterial biofilm after 18 hrs by broth microdilution method. Format: functional. The method, boiled down:
(§4)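 Biofilm MBIC on tissue culture-treated polystyrene 96-well plates. Twofold dilutions, 0.2 to 100 μM final, with 2% DMSO final. Inoculum was an overnight culture diluted 1:100 (~5 × 10^6 cells/well) in 0.5× TSB plus 1% glucose, grown 18 h at 37°C. Wells washed, heat-fixed 60°C 60 min, stained with 0.06% crystal violet, OD600 read. MBIC is the lowest concentration giving ≥80% inhibition versus untreated; geometric mean of ≥3 experiments.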

Data set [9] concerns Staphylococcus aureus. Kind of data set: Antimicrobial activity against hospital acquired methicillin-resistant Staphylococcus aureus isolate 58336 assessed as inhibition of bacterial biofilm after 18 hrs by broth microdilution method. Format: functional. In short, it runs like this: as §4
Data set [10] concerns Enterococcus faecalis. Kind of data set: Antimicrobial activity against vancomycin-resistant Enterococcus faecalis isolate F317 assessed as inhibition of bacterial biofilm after 18 hrs by broth microdilution method. Format: functional. In short, it runs like this:
as §4

The subject of data set [11] is Staphylococcus aureus. Kind of data set: Antimicrobial activity against community acquired methicillin-resistant Staphylococcus aureus isolate 24209 assessed as inhibition of bacterial biofilm after 18 hrs by broth microdilution method. Format: functional. The method, boiled down: as §4
In data set [12] the test system is Staphylococcus aureus. Nature of the data set: Antimicrobial activity against community-acquired Staphylococcus aureus MW2 on medical grade silicone disk assessed as inhibition of bacterial biofilm after 18 hrs by broth microdilution method. Format: functional.
Data set [13] concerns Staphylococcus aureus. Nature of the data set: Antimicrobial activity against community acquired methicillin-resistant Staphylococcus aureus isolate 38230 assessed as inhibition of bacterial biofilm after 18 hrs by broth microdilution method. Format: functional. In short, it runs like this:
as §4

For data set [14], the system named is Enterococcus faecium. Kind of data set: Antimicrobial activity against vancomycin-resistant Enterococcus faecium isolate F1181 assessed as inhibition of bacterial biofilm after 18 hrs by broth microdilution method. Format: functional. In short, it runs like this:
as §4

The next data set relates to Escherichia coli. Kind of data set: Antimicrobial activity against Escherichia coli ATCC 25922 assessed as inhibition of bacterial biofilm after 18 hrs by broth microdilution method. Format: functional. In short, it runs like this:
as §3

The test system of data set [15] is Staphylococcus aureus. Kind of data set: Antimicrobial activity against Staphylococcus aureus ATCC 35556 assessed as inhibition of bacterial biofilm formation after 18 hrs by broth microdilution method in presence of 10 ug/ml fibronectin. Format: functional. The method, boiled down: as §2
In data set [16] the test system is Staphylococcus aureus. Kind of data set: Antimicrobial activity against community acquired community-acquired Staphylococcus aureus MW2 assessed as inhibition of bacterial biofilm after 18 hrs by broth microdilution method. Format: functional. In short, it runs like this:
as §4

The subject of data set [17] is Staphylococcus aureus. Nature of the data set: Antimicrobial activity against methicillin-susceptible Staphylococcus aureus on medical grade silicone disk assessed as inhibition of bacterial biofilm after 18 hrs by broth microdilution method. Format: functional. The method, boiled down:
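S. aureus ATCC 35556 biofilms were grown on autoclaved medical-grade silicone disks fixed in 24-well plates. The inoculum was a 1:100 dilution of an overnight culture in 0.5× TSB with 1% glucose, with compound at 0× to 8× MBIC and 2% DMSO final, in at least three wells. Plates were held about 18 h at 37°C, water-washed, heat-fixed at 60°C for 60 min, and stained with 0.06% CV. CV was eluted in 30% acetic acid and read at OD600, averaging three disks; runs were repeated ≥3 times.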

For data set [18], the system named is Staphylococcus aureus. Nature of the data set: Antimicrobial activity against Staphylococcus aureus ATCC 35556 assessed as inhibition of bacterial biofilm formation after 18 hrs by broth microdilution method in presence of 5 ug/ml fibrinogen. Format: functional. In short, it runs like this:
as §2

For data set [19], the system named is Enterococcus faecium. Nature of the data set: Antimicrobial activity against vancomycin-resistant Enterococcus faecium isolate 1401 assessed as inhibition of bacterial biofilm after 18 hrs by broth microdilution method. Format: functional. The method, boiled down:
as §4

In data set [20] the test system is Staphylococcus aureus. Nature of the data set: Antimicrobial activity against community acquired methicillin-susceptible Staphylococcus aureus assessed as inhibition of bacterial biofilm after 18 hrs by broth microdilution method. Format: functional. In short, it runs like this:
as §1

The test system of data set [21] is Staphylococcus aureus. Nature of the data set: Antimicrobial activity against hospital acquired methicillin-resistant Staphylococcus aureus isolate 47263 assessed as inhibition of bacterial biofilm after 18 hrs by broth microdilution method. Format: functional. In short, it runs like this:
as §4

The test system of data set [22] is Enterococcus gallinarum. Kind of data set: Antimicrobial activity against vancomycin-resistant Enterococcus gallinarum isolate 2392 on medical grade silicone disk assessed as inhibition of bacterial biofilm after 18 hrs by broth microdilution method. Format: functional. The method, boiled down:
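Medical-grade silicone disks glued to 24-well plate bottoms. Compound added to a 1:100 overnight-culture inoculum (0.5× TSB, 1% glucose) at 2% DMSO final; ≥3 wells each, ~18 h at 37°C. Washed with water, heat-fixed 60°C 60 min, stained with 0.06% crystal violet, eluted with 30% acetic acid, OD600 read. Repeated ≥3 times.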

Data set [23] has as its system Enterococcus gallinarum. Kind of data set: Antimicrobial activity against vancomycin-resistant Enterococcus gallinarum isolate 2392 assessed as inhibition of bacterial biofilm after 18 hrs by broth microdilution method. Format: functional. In short, it runs like this:
as §4

For data set [24], the system named is Staphylococcus aureus. Nature of the data set: Antimicrobial activity against community acquired methicillin-resistant Staphylococcus aureus isolate 22733 assessed as inhibition of bacterial biofilm after 18 hrs by broth microdilution method. Format: functional. In short, it runs like this: as §4

SMILES strings stand for the structures.

The CC50 is the concentration at which the toxic effect on the cells reaches its halfway point. Low readings indicate greater toxicity to the cells, high ones lower toxicity to the cells. Regarding `CCOc1cc(/C=C2\SC(=S)N(c3cccnc3)C2=O)ccc1O`, the values for the MBIC90 (in data set [1]; with Staphylococcus aureus [12]; in the data set on Staphylococcus aureus [17]) were 35.4 µM, 25 µM and 25 µM, respectively. For the same compound, the half-maximal cytotoxic concentration (CC50) at 72 h in [2] is ≥ 100 µM. Also, the MBIC in data set [3] was 12.5 µM; in [4], 59.5 µM; with Staphylococcus aureus [5], 12.5 µM; in [6] it was 12.5 µM; with Staphylococcus aureus [7], 12.5 µM; in the data set on Pseudomonas aeruginosa it was “>=100 uM”. For the same compound, the MBIC in the data set on Enterococcus faecalis [8] is 21 µM; in the data set with Staphylococcus aureus [9], 14.9 µM; in the data set with Enterococcus faecalis [10] it was 15.7 µM; in the data set with Staphylococcus aureus [11], 25 µM; with Staphylococcus aureus [13], 19.8 µM; with Enterococcus faecium [14] it was “>=100 uM”. Also, the MBIC result is “>=100 uM” in the data set with Escherichia coli; 12.5 µM in the data set on Staphylococcus aureus [15]; 21 µM with Staphylococcus aureus [16]; 12.5 µM in the data set on Staphylococcus aureus [18]; 19.8 µM in the data set with Enterococcus faecium [19]; 12.5 µM in the data set with Staphylococcus aureus [20].

As for `CCOc1cc(/C=C2\SC(=S)N(c3cccc(F)c3)C2=O)ccc1O`, the MBIC90 in data set [1] was 59.5 µM; in the data set on Enterococcus gallinarum [22], “>=100 uM”; in the data set on Staphylococcus aureus [12], 70.7 µM; in the data set on Staphylococcus aureus [17], 70.7 µM. For the same compound, the CC50 at 72 h in [2] is ≥ 100 µM. In addition, the MBIC in the data set on Staphylococcus aureus [21] is 8.8 µM; in data set [3], 50 µM; in [4], 100 µM; in the data set on Staphylococcus aureus [5], 6.25 µM; in data set [6], 42 µM; in the data set with Staphylococcus aureus [7], 6.25 µM. Moreover, the MBIC entry in the data set with Pseudomonas aeruginosa was “>=100 uM”; with Enterococcus faecalis [8], 63 µM; in the data set with Staphylococcus aureus [9], 10.5 µM; in the data set with Enterococcus faecalis [10], 100 µM; in the data set on Staphylococcus aureus [11], 100 µM; with Enterococcus gallinarum [23], 50 µM. For the same compound, the MBIC entry in the data set with Enterococcus faecium [14] is “>=100 uM”; in the data set with Staphylococcus aureus [24] it was 70.7 µM; in the data set on Escherichia coli it was “>=100 uM”; in the data set on Staphylococcus aureus [15], 6.25 µM; in the data set with Staphylococcus aureus [16], 31.5 µM; with Staphylococcus aureus [18] it was 6.25 µM. In addition, the values for the MBIC result in the data set with Enterococcus faecium [19] and in the data set with Staphylococcus aureus [20] were “>=100 uM” and 14.9 µM, respectively.
